Assays:
Type in all cases: cell-based
[1] = target: T1, GABA-A receptor; alpha-2/beta-3/gamma-2 (Homo sapiens, UniProt P18507+P28472+P47869); test: Inhibition of [3H]Ro-151788 binding to recombinant human gamma-aminobutyric acid A receptor alpha-2-beta-3-gamma-2 subtype expressed in L (tk-) cells
T1 sequence (P18507 whole entry): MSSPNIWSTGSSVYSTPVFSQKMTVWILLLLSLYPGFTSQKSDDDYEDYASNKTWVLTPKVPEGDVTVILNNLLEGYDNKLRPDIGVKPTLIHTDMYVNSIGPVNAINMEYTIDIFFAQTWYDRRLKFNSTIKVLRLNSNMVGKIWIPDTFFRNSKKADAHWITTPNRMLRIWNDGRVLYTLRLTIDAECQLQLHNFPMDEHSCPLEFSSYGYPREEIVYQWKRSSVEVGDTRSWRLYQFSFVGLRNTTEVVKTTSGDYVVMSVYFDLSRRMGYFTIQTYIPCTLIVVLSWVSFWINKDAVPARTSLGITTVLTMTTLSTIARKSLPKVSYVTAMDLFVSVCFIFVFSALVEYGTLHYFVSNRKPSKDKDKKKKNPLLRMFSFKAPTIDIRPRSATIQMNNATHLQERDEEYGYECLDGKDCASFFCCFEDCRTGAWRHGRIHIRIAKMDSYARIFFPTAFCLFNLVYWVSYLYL
T1 sequence (P28472 whole entry): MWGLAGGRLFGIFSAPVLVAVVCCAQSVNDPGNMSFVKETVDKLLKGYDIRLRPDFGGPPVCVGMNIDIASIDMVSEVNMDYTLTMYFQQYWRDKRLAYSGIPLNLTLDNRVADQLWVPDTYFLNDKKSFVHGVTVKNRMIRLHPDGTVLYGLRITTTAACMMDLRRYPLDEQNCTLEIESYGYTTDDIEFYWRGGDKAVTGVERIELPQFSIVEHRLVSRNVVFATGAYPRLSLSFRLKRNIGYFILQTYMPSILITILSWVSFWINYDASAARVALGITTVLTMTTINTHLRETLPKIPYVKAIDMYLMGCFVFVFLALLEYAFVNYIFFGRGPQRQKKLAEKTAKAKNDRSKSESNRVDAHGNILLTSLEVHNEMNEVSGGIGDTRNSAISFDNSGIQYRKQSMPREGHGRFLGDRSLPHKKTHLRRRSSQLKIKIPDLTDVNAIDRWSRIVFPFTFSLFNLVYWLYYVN
T1 sequence (P47869 whole entry): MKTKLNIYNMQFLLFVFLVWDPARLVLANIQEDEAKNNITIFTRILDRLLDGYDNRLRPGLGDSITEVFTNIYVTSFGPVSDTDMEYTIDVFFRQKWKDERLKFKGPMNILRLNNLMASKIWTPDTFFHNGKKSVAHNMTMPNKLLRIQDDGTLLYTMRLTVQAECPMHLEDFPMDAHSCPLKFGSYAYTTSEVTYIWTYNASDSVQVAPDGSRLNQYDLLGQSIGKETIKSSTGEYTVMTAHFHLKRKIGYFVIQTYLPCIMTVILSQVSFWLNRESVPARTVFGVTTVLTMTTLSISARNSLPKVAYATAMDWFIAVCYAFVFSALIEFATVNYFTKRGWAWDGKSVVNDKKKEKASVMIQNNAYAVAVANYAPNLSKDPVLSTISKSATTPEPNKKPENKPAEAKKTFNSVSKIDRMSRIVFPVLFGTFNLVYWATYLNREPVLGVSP

[2] = target: T2, GABA-A receptor; alpha-5/beta-3/gamma-2 (Homo sapiens, UniProt P18507+P28472+P31644); test: Inhibition of [3H]Ro-151788 binding to recombinant human gamma-aminobutyric-acid A receptor alpha-5-beta-3-gamma-2 subtype expressed in L (tk-) cells
T2 sequence (P18507 whole entry): T1 sequence (P18507 whole entry)
T2 sequence (P28472 whole entry): T1 sequence (P28472 whole entry)
T2 sequence (P31644 whole entry): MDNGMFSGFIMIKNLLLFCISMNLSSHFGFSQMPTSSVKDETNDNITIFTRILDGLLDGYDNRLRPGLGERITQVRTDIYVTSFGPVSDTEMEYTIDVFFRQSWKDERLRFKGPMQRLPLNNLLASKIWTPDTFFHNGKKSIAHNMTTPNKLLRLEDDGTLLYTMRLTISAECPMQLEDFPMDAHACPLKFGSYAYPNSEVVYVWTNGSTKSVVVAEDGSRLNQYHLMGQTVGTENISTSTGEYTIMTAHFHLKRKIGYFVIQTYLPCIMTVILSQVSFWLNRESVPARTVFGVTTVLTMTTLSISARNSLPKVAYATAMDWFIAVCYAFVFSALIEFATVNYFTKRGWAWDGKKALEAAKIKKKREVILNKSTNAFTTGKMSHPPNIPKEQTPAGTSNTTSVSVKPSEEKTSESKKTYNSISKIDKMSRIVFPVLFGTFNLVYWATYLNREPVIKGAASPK

[3] = target: GABA-A receptor; alpha-3/beta-3/gamma-2 (Homo sapiens) (UniProt P18507+P28472+P34903); test: Efficacy was measured as modulation of the current in response to GABA at hGABA alpha-3-beta-3-gamma-2 receptor expressed in Xenopus oocytes; conditions: Oocyte
Procedure, shortened: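 Two-electrode voltage clamp on Xenopus oocytes expressing each receptor combination. […] Value is percent increase or decrease of the EC20 GABA current.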

[4] = target: T3, GABA-A receptor; alpha-3/beta-3/gamma-2 (Homo sapiens, UniProt P18507+P28472+P34903); test: Inhibition of [3H]Ro-151788 binding to recombinant human gamma-aminobutyric-acid A receptor alpha-3-beta-3-gamma-2 subtype expressed in L (tk-) cells
T3 sequence (P18507 whole entry): T1 sequence (P18507 whole entry)
T3 sequence (P28472 whole entry): T1 sequence (P28472 whole entry)
T3 sequence (P34903 whole entry): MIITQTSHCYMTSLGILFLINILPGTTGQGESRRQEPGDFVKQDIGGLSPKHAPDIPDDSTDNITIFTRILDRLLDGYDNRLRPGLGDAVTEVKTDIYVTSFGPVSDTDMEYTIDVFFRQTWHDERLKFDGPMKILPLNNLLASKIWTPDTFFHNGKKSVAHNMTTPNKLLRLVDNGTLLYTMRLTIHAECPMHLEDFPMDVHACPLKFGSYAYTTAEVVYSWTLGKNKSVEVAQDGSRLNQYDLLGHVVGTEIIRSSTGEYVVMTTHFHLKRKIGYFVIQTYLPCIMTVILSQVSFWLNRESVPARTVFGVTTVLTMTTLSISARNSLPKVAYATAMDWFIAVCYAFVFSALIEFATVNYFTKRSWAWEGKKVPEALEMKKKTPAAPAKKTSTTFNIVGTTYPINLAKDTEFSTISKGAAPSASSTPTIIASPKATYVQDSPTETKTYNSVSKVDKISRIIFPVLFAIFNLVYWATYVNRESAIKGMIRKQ

[5] = target: T4, GABA-A receptor; alpha-1/beta-3/gamma-2 (Homo sapiens, UniProt P14867+P18507+P28472); test: Inhibition of [3H]Ro-151788 binding to recombinant human gamma-aminobutyric-acid A receptor alpha-1-beta-3-gamma-2 subtype expressed in L (tk-) cells
T4 sequence (P14867 whole entry): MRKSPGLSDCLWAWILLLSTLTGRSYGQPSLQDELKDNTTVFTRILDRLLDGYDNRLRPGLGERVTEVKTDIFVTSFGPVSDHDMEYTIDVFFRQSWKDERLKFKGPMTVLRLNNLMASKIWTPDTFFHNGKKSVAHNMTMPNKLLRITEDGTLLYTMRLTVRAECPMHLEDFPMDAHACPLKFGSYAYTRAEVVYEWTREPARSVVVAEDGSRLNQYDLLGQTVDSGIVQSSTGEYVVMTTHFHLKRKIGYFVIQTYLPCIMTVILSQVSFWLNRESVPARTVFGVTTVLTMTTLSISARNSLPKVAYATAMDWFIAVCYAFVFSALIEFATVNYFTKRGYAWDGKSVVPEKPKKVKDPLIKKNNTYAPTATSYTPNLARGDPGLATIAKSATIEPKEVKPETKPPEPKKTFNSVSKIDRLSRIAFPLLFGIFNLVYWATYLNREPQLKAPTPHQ
T4 sequence (P18507 whole entry): T1 sequence (P18507 whole entry)
T4 sequence (P28472 whole entry): T1 sequence (P28472 whole entry)

Structure (SMILES) | Ki [1] | Ki [2] | Efficacy [3] | Ki [4] | Ki [5]
COC(=O)c1cccnc1COc1nn2c(-c3ccccc3)nnc2c2c1C1CCC2CC1 | 0.03 µM | 0.0025 µM | 29% | 0.0071 µM | 
c1ccc(-c2nnc3c4c(c(OCc5cnccn5)nn23)C2CCC4CC2)cc1 | 0.0065 µM | 0.00077 µM | 27% | 0.003 µM | 0.016 µM
Cc1ccc(COc2nn3c(-c4ccccc4)nnc3c3c2C2CCC3CC2)nn1 | 0.022 µM | 0.0021 µM | 31% | 0.01 µM | 0.05 µM
Cc1scnc1COc1nn2c(-c3ccccc3)nnc2c2c1C1CCC2CC1 | 0.021 µM | 0.00077 µM |  | 0.012 µM | 0.035 µM
c1ccc(-c2nnc3c4c(c(COc5ccccn5)nn23)C2CCC4CC2)cc1 | 0.23 µM | 0.058 µM |  | 0.12 µM | 0.44 µM
Cc1ccccc1-c1nnc2c3c(c(OCc4ccccn4)nn12)C1CCC3CC1 | 0.28 µM | 0.022 µM |  | 0.28 µM | > 1 µM
CN(C)C(=O)COc1nn2c(-c3ccccc3)nnc2c2c1C1CCC2CC1 | 0.16 µM | 0.01 µM |  | 0.089 µM | 0.22 µM
c1ccc(-c2nnc3c4c(c(OCc5ncccc5OC5CCC5)nn23)C2CCC4CC2)cc1 | 0.043 µM | 0.0042 µM |  | 0.038 µM | 0.032 µM
CN1CCCC(COc2nn3c(-c4ccccc4)nnc3c3c2C2CCC3CC2)C1 (centres undefined) | 0.26 µM | 0.1 µM |  | 0.46 µM | 0.75 µM
c1ccc(-c2nnc3c4c(c(OCc5nc[nH]n5)nn23)C2CCC4CC2)cc1 |  |  | 49% |  | 
c1ccc(-c2nnc3c4c(c(OCc5ccco5)nn23)C2CCC4CC2)cc1 | > 0.5 µM | > 0.5 µM |  | > 0.5 µM | > 0.5 µM
Fc1ccccc1-c1nnc2c3c(c(OCc4ccccn4)nn12)C1CCC3CC1 | 0.016 µM | 0.00054 µM |  | 0.0061 µM | 0.028 µM
c1ccc(-c2nnc3c4c(c(OCc5cnc6ccccc6n5)nn23)C2CCC4CC2)cc1 | 0.034 µM | 0.0039 µM |  | 0.026 µM | 0.082 µM
c1ccc(COc2nn3c(-c4ccncc4)nnc3c3c2C2CCC3CC2)nc1 | 0.32 µM | 0.02 µM |  | 0.15 µM | > 1 µM
Cc1cc(COc2nn3c(-c4ccccc4)nnc3c3c2C2CCC3CC2)sn1 | 0.13 µM | 0.011 µM |  | 0.099 µM | 0.21 µM
c1ccc(COc2nn3c(N4CCOCC4)nnc3c3c2C2CCC3CC2)nc1 | > 1 µM | > 1 µM |  | > 1 µM | > 1 µM
c1ccc(-c2nnc3c4c(c(CNc5ccccn5)nn23)C2CCC4CC2)cc1 | > 1 µM | > 1 µM |  | > 1 µM | > 1 µM
c1ccc(-c2nnc3c4c(c(Oc5cccnc5)nn23)C2CCC4CC2)cc1 | > 0.5 µM | > 0.5 µM |  | > 0.5 µM | > 0.5 µM
Cc1cccc(CCCOc2nn3c(-c4ccccc4)nnc3c3c2C2CCC3CC2)n1 | 0.19 µM | 0.03 µM |  | 0.24 µM | 0.075 µM
O=C1CCC(COc2nn3c(-c4ccccc4)nnc3c3c2C2CCC3CC2)N1 (centres undefined) | 0.48 µM | 0.059 µM |  | 0.26 µM | 0.73 µM
Cc1csc(COc2nn3c(-c4ccccc4)nnc3c3c2C2CCC3CC2)n1 | 0.04 µM | 0.0029 µM |  | 0.03 µM | 0.14 µM
c1ccc(-c2nnc3c4c(c(OCc5nnc[nH]5)nn23)C2CCC4CC2)cc1 | 0.025 µM | 0.0028 µM |  | 0.019 µM | 0.043 µM
O=C(Nc1ccccn1)c1nn2c(-c3ccccc3)nnc2c2c1C1CCC2CC1 | 0.29 µM | 0.04 µM |  | 0.17 µM | > 1 µM
CCO[n+]1ccccc1Oc1nn2c(-c3ccccc3)nnc2c2c1C1CCC2CC1 | 0.39 µM | 0.064 µM |  | 0.55 µM | > 1 µM
c1ccc(COc2nn3c(-c4ccco4)nnc3c3c2C2CCC3CC2)nc1 | 0.11 µM | 0.0053 µM |  | 0.053 µM | 0.27 µM
N#Cc1ccccc1COc1nn2c(-c3ccccc3)nnc2c2c1C1CCC2CC1 | 0.083 µM | 0.0026 µM |  | 0.053 µM | 0.19 µM
c1ccc(-c2nnc3c4c(c(OCc5ccc6c(c5)OCO6)nn23)C2CCC4CC2)cc1 | > 0.5 µM | > 0.5 µM |  | > 0.5 µM | > 0.5 µM
Cc1cccc(-c2nnc3c4c(c(OCc5ccccn5)nn23)C2CCC4CC2)c1 | 0.21 µM | 0.017 µM |  | 0.14 µM | 0.57 µM
c1ccc(-c2nnc3c4c(c(OCc5cccs5)nn23)C2CCC4CC2)cc1 | > 0.5 µM | > 0.5 µM |  | > 0.5 µM | > 0.5 µM
N#Cc1ccc(COc2nn3c(-c4ccccc4)nnc3c3c2C2CCC3CC2)cc1 | 0.11 µM | 0.0094 µM |  | 0.07 µM | 0.31 µM

— ChEMBL document CHEMBL1142695, “Discovery of functionally selective 7,8,9,10-tetrahydro-7,10-ethano-1,2,4-triazolo[3,4-a]phthalazines as GABA A receptor agonists at the alpha3 subunit” (J Med Chem, 2005)
